Here are results for 96 compounds from ChEMBL document CHEMBL4513216, “Probing the Open Global Health Chemical Diversity Library for Multistage-Active Starting Points for Next-Generation Antimalarials” (ACS Infect Dis, 2020).

The nature of this data set: Toxicity liver stage against HepG2, at 10uM. Conditions: human, HepG2-A16-CD81EGFP cells; read-out: INHIBITION
On the set-up: test concentration 10 uM, cell line HepG2-A16-CD81EGFP. It counts as cell-based. The essentials:
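Uninfected HepG2-A16-CD81EGFP cells, 3 × 10^3 per well, 1536-well, plated on prespotted compound at 10 μM final, parasite-free screening media added to match infected plates; puromycin 10 μM positive, DMSO 0.5% negative; run in parallel with 48 h PbLuc assay at 37 °C, 5% CO2; viability by CellTiter-Glo luminescence, normalized to controls.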
Turning to `Cc1cccc2c1nc1n2[C@@H](CNC2CCCCC2)COC1`, the cytotoxicity at 10 µM was -51.8%.
Under `CC(C)(C)CN[C@@H]1CO[C@H](CNC(=O)C2CCCC2)[C@H]1O` stands -9.03%; under `O=S(=O)(NC[C@H]1OC[C@@H](NCc2cccs2)[C@@H]1O)c1ccccc1`, 3.98%.
Turning to `CCOC(=O)[C@@H]1[C@@H](c2ccccc2)CN2CCN(C(C)=O)C[C@H]12`, the cytotoxicity at 10 µM is 9.28%.
Consider `CN(C)c1ncc(NS(=O)(=O)c2ccc(OC(F)(F)F)cc2)cn1`, for which the cytotoxicity at 10 µM was 11.9%.
Consider `Cc1cccc(C(=O)N2CCN(c3ccc(-n4cccc4)nn3)CC2)c1`, for which the cytotoxicity at 10 µM stood at 67.1%.
In the case of `CNC(=O)[C@@H]1COC[C@H]2CN(C(=O)c3ccc(C)c(C)c3)C[C@H]21`, the cytotoxicity at 10 µM was 11.6%.
`COc1ccc2c(c1)OC1(CCN(Cc3ccc(F)cc3)CC1)CC2=O`: the cytotoxicity at 10 µM is 9.09%.
Under `Cc1nn(CC(=O)N2CCN(Cc3cn(C)nc3C)CC2)cc1Br` stands -6.28%; under `Cn1nc(C(=O)N2CCOCC2)cc1C(=O)Nc1c(Cl)cccc1Cl`, 12%.
As for `CCC(C)(C)n1nnnc1C(c1cccs1)N1CCc2ccccc2C1` (stereo unspecified), the cytotoxicity at 10 µM is 0.237%.
Consider `CCOCCCNCc1cc2c(C)cc(C)cc2n2c(=O)n(C)nc12`, for which the cytotoxicity at 10 µM is -4%.
Regarding `Cc1cc(C(=O)N2CCCC2c2nc(O)cc(C(C)C)n2)on1` (stereo unspecified), the cytotoxicity at 10 µM is -3.42%.
With `CC(C)N1CCCC(Cc2cncc(Br)c2)CC1` (stereo unspecified), the cytotoxicity at 10 µM is -7.5%.
`CNc1cncc(C2CCCN2Cc2ccn(C)n2)n1` (stereo unspecified): the cytotoxicity at 10 µM was -6.88%.
Under `Cc1ccc(C(=O)N2CCC(O)(CN3CCc4ccccc4C3)C2)s1` (stereo unspecified) stands -1.61%; under `CN(c1ccncn1)C1CC2(CCN(C(=O)Cc3cccs3)C2)C1` (stereo unspecified), -5.97%; under `CC1CCCCN1C(=O)CCc1nnc(-c2ccccc2)o1` (stereo unspecified), -4.65%.
Consider `CCN(Cc1cccc2c1OCCO2)C(=O)NC(C)(C)C`, for which the cytotoxicity at 10 µM was -20.9%.
Take `COCC1CCN(C(=O)c2cc(O)nc(CC(C)C)c2)CC1`: the cytotoxicity at 10 µM was -2.7%.
Consider `Cc1nc(CN(C)c2nccc(N(C)C)n2)cs1`, for which the cytotoxicity at 10 µM was -9.86%.
For the compound `CC1CN(C(=O)c2cnn(-c3ccccn3)c2C(C)C)CC(C)(C)O1` (stereo unspecified), the cytotoxicity at 10 µM is -3.09%.
On to `CCc1noc(C(C)N(C)Cc2cc(Br)ccc2OC)n1` (stereo unspecified), for which the cytotoxicity at 10 µM was -5.04%.
As to `COc1ccc(C)c(NC(=O)NCc2ncnn2C)c1`, the cytotoxicity at 10 µM is -4.27%.
Regarding `Cc1noc(C(C)N2CCN(c3ncnc4ccccc34)CC2)n1` (stereo unspecified), the cytotoxicity at 10 µM turned out to be 17.7%.
With `COc1cc(C2(C(=O)NC3CCN(C4CC4)CC3)CC2)ccc1C`, the cytotoxicity at 10 µM was 5.16%.
In the case of `N#Cc1ccc(CNC2CCN(CCc3ccncc3)CC2)cc1`, the cytotoxicity at 10 µM was -5.03%.
For the compound `CCc1cnc(CN(C)C(=O)Nc2cnn(CC3CCCO3)c2)s1` (stereo unspecified), the cytotoxicity at 10 µM was 4.03%.
As for `CCCS(=O)(=O)CCSc1cccc(C#N)c1`, the cytotoxicity at 10 µM was -3.85%.
Regarding `CC(CNC(=O)c1ccc(Cl)cc1F)N1CCCC1` (stereo unspecified), the cytotoxicity at 10 µM is -3.85%.
With `Cc1ccc(S(=O)(=O)NCCCN2CCC(O)CC2)cc1Cl`, the cytotoxicity at 10 µM came to 8.68%.
Under `CC(=O)N1CCCN(C(=O)c2cnc(OC(C)C)c(Cl)c2)CC1` stands 6.02%; under `Cc1cc(C)n(CC2CCCN2C(=O)c2ccc3c(c2)COC3)n1` (stereo unspecified), 1.85%; under `Cc1ccc(NS(=O)(=O)c2cnn(Cc3ccccc3)c2)c(C(=O)O)c1`, -2.41%.
As for `Cn1cc(C(O)CNC(=O)c2ccc(F)cc2Cl)cn1` (stereo unspecified), the figure is 0.055%; as for `CC(C)c1nc2n(n1)CC(NCC(=O)NCCC1=CCCCC1)CC2` (stereo unspecified), -4.76%; as for `CCn1cc(NC(=O)c2cccc(OCC(F)(F)F)n2)cn1`, -9.43%.
Regarding `NC(=O)CCN(C(=O)c1cccc2c1OCO2)c1ccccc1`, the cytotoxicity at 10 µM was -16.5%.
With `CN(Cc1ccc2c(c1)OCCO2)Cc1nnnn1-c1ccccc1`, the cytotoxicity at 10 µM amounted to 20.5%.
As for `CC(c1ccccc1)N(C)C(=O)CN1CCCc2cccc(F)c21` (stereo unspecified), the cytotoxicity at 10 µM is 22.5%.
With `CC(=O)c1ccc(S(=O)(=O)N2CCCC2CN2CCCC2)cc1` (stereo unspecified), the cytotoxicity at 10 µM is -1.35%.
For the compound `COc1ccccc1C1(CNCc2cccc(O)c2)CCOCC1`, the cytotoxicity at 10 µM was 9.18%.
In the case of `CC(CNC(=O)c1c[nH]nn1)Oc1ccc(Cl)cc1` (stereo unspecified), the cytotoxicity at 10 µM amounted to 9.27%.
As for `CC(NCCCc1cnn(C)c1)c1ccc(Cl)s1` (stereo unspecified), the cytotoxicity at 10 µM came out at 5.29%.
Take `Cc1nnc(SCCC(=O)N(C)Cc2ccc(F)cc2Cl)[nH]1`: the cytotoxicity at 10 µM amounted to 11.4%.
Take `CC(C)(C)c1nc(NS(=O)(=O)c2ccc(F)cc2)no1`: the cytotoxicity at 10 µM amounted to 4.71%.
With `CCN1CCN(C(=O)NC(C)c2noc(-c3ccccc3)n2)CC1` (stereo unspecified), the cytotoxicity at 10 µM is -15.5%.
Regarding `COCC(NC(=O)c1ccc[nH]1)c1cccc(C(F)(F)F)c1` (stereo unspecified), the cytotoxicity at 10 µM was -2.54%.
With `Cc1ccc(NCCCNc2nccc(-c3cn(C)nc3C)n2)nc1`, the cytotoxicity at 10 µM worked out at 14.5%.
For `N#Cc1cccc(N2CCC(CO)(CCc3ccccc3)CC2)n1`, the cytotoxicity at 10 µM was -48%.
For the compound `OC(c1ccccn1)C1CCN(Cc2cc3n(n2)CCCNC3)CC1` (stereo unspecified), the cytotoxicity at 10 µM turned out to be 6.89%.
Turning to `COc1ccc(OC)c2c(C)cc(N(C)CCCO)nc12`, the cytotoxicity at 10 µM is 7.17%.
For `CC(=O)N1C[C@H](NC(=O)c2csc(C(C)C)c2)[C@@H](C(C)C)C1`, the cytotoxicity at 10 µM was -18.2%.
On to `CC(C)(Cn1cnc(-c2ccccc2)c1-c1ccco1)N1CCOCC1`, for which the cytotoxicity at 10 µM was -38.8%.
Under `CC(C)=CCN1CCN(Cc2cc(C)c(O)c(C)c2)CC1CCO` (stereo unspecified) stands -7.44%; under `CCNc1ccnc(N2CCN(Cc3ncccc3C)CC2)n1`, -5.59%; under `Cc1cc2c(N3CCC(N(C)CCc4cnn(C)c4)CC3)ncnc2s1`, 1.38%.
Turning to `N#Cc1cccc(S(=O)(=O)N2CCCCC2CCN2CCCC2)c1` (stereo unspecified), the cytotoxicity at 10 µM is -123%.
In the case of `CN1CC(c2ccccc2)CC12CCN(C(=O)c1cccnc1)CC2` (stereo unspecified), the cytotoxicity at 10 µM worked out at 10.2%.
Take `CN(Cc1cc(C2CC2)[nH]n1)C(=O)c1ccccc1C1CCNC1` (stereo unspecified): the cytotoxicity at 10 µM is 1.89%.
`O=C(CN1CCCC1)N1CCCC(CNS(=O)(=O)Cc2ccccc2)C1` (stereo unspecified): the cytotoxicity at 10 µM is -17.9%.
In the case of `CCC(NC(=O)CC1CCN(C(C)C)CC1)c1cn2cccnc2n1` (stereo unspecified), the cytotoxicity at 10 µM was -11.3%.
For `Cc1csc(CN2CCC(C(=O)O)(n3ccc(-c4ccco4)n3)CC2)n1`, the cytotoxicity at 10 µM was -127%.
Turning to `O=C(NCCC1CN(C2CCCC2)CCO1)c1cc(=O)[nH]c(=O)[nH]1` (stereo unspecified), the cytotoxicity at 10 µM amounted to 0.0145%.
Under `CNC(=O)Cc1ccc(-n2ccnc2-c2ccc(C(=O)O)s2)cc1` stands -1.53%.
Consider `O=C(O)c1cccnc1CN1CCCC1CCc1ccccc1` (stereo unspecified), for which the cytotoxicity at 10 µM came to 10.9%.
Under `Cc1cc(CN(C)C(=O)C(c2cccnc2)N2CCOCC2)n[nH]1` (stereo unspecified) stands -52.7%; under `Cc1nnsc1C(=O)NCc1cccnc1N(C)C`, -12.2%.
Turning to `OCCc1ccccc1-n1ccnc1-c1cn(C2CCNCC2)nn1`, the cytotoxicity at 10 µM was 2.39%.
As for `CCCN1CCN(C(=O)c2cncnc2C)[C@H]2CS(=O)(=O)C[C@H]21`, the figure is 0.145%.
Regarding `Cc1oc(C(C)C)cc1C(=O)N1CCN(c2cnn(C)c(=O)c2)CC1`, the cytotoxicity at 10 µM came out at 1.27%.
`c1ccc2sc(N3CCC4(CCCN4Cc4ncc[nH]4)CC3)nc2c1`: the cytotoxicity at 10 µM came out at 9.3%.
For `N#Cc1ccc(C(=O)N2CCC(c3ncc[nH]3)CC2)cn1`, the cytotoxicity at 10 µM is -3.27%.
In the case of `CCC(=O)NCCc1cc(N2CCN(C(C)=O)CC2)nc(C2CC2)n1`, the cytotoxicity at 10 µM was -0.439%.
In the case of `CN(C)c1ncc(CN2CCC(c3nnsc3S(C)(=O)=O)CC2)cn1`, the cytotoxicity at 10 µM is 4.12%.
Regarding `CNc1cc2c(nn1)CCN(C(=O)c1cccc3c1OCCO3)C2`, the cytotoxicity at 10 µM was -5.13%.
Consider `Cc1cc(C)c(CNC(=O)N(C)Cc2ccc3c(c2)OCO3)c(=O)[nH]1`, for which the cytotoxicity at 10 µM is -5.53%.
With `Cc1cc(C)n(CC2CN(CCOc3ccc(C#N)cc3)CCO2)n1` (stereo unspecified), the cytotoxicity at 10 µM is -6.31%.
On to `CCc1nnc2n1CCN(C(=O)CN(C)C1CC1)C2`, for which the cytotoxicity at 10 µM was -1.28%.
As for `Cc1nc(CN(C)C2CCN(CCC(=O)N3CCOCC3)C2)no1` (stereo unspecified), the figure is -0.945%; as for `Cc1nn(C)c(N2CCOCC2)c1CNCc1ccc(N(C)C)nc1`, -14.4%.
As for `c1ccc(-c2cnc(CNC3CCCN(c4cccnn4)C3)o2)cc1` (stereo unspecified), the figure is 0.993%.
As for `CCc1nnsc1C(=O)N1CCOC(c2nc(C)n[nH]2)C1` (stereo unspecified), the cytotoxicity at 10 µM is -6.45%.
As to `Cc1nccn1C1CCCN(C(=O)C2=NN(C)C(=O)CC2)C1` (stereo unspecified), the cytotoxicity at 10 µM is -7.49%.
With `Cc1nc(CNCC2CN(C)CCO2)cs1` (stereo unspecified), the cytotoxicity at 10 µM was -9.16%.
Regarding `CN(Cc1noc(C2CC2)n1)C1CCN(Cc2nnc(C3CC3)o2)C1` (stereo unspecified), the cytotoxicity at 10 µM was -5.28%.
As for `Brc1cccnc1OC1CCNCC1`, the figure is -10.3%.
Take `OCC1CCC2(CC1)CN(Cc1ccsc1)Cc1ccccc1O2` (stereo unspecified): the cytotoxicity at 10 µM is -3.78%.
Under `CCn1ncc2c1C(COC)N(C(=O)c1cccs1)CC2` (stereo unspecified) stands -112%; under `c1ccc(NC[C@@H]2CCC[C@@H]3CN(Cc4nccs4)C[C@@H]32)nc1`, -108%; under `CO[C@@H]1CCN(Cc2ccoc2)C[C@@H]1Cc1ccccc1`, 16.5%.
Consider `Cc1ccc(N2CC[C@@H]3[C@@H]2CCN3Cc2ccsc2)nn1`, for which the cytotoxicity at 10 µM was -106%.
Consider `CN1CCC2(COCc3cnc(N4CCOCC4)nc32)C1` (stereo unspecified), for which the cytotoxicity at 10 µM was -6.13%.
With `O=C([C@H]1C[C@@H]2CCN(C3CCOCC3)C[C@H]2O1)N1CCCC1`, the cytotoxicity at 10 µM is 7.31%.
Consider `COCC1CN(C(=O)c2ccoc2)Cc2cnn(CC3CCOCC3)c21` (stereo unspecified), for which the cytotoxicity at 10 µM was determined as 2.77%.
Turning to `O=C(c1ccoc1)N1CCCC2(CCC(=O)N2Cc2ccncc2)C1` (stereo unspecified), the cytotoxicity at 10 µM was -3.55%.
